Calls of active or inactive are those of the source. No cut-off for these calls is given here.
How the values were obtained:
[1] = system: HT-29; assay: Induction of cell cycle arrest in human HT-29 cells assessed as accumulation of cells at G0/G1 phase at 4 uM incubated for 24 hrs by RNase/PI staining based flow cytometry analysis (reference value: 50.206%); type: functional
[2] = system: A549; assay: Antiproliferative activity against human A549 cells assessed as inhibition of cell growth incubated for 24 hrs by MTT assay; type: functional, cell-based; details: A549, 24 h
[3] = system: DLD-1; assay: Antiproliferative activity against human DLD-1 cells assessed as inhibition of cell growth incubated for 24 hrs by MTT assay; type: functional, cell-based; details: DLD-1, 24 h
[4] = system: A 172; assay: Antiproliferative activity against human A-172 cells assessed as inhibition of cell growth incubated for 24 hrs by MTT assay; type: functional, cell-based; details: A 172, 24 h
[5] = system: HT-29; assay: Antiproliferative activity against human HT-29 cells assessed as inhibition of cell growth incubated for 24 hrs by MTT assay; type: functional, cell-based; details: HT-29, 24 h
[6] = system: HT-29; assay: Inhibition of phosphorylated GSK-3beta protein expression in human HT-29 cells at 4 uM incubated for 72 hrs by Western blot analysis; type: functional, cell-based
[7] = system: Caco-2; assay: Antiproliferative activity against human Caco-2 cells assessed as inhibition of cell growth incubated for 24 hrs by MTT assay; type: functional, cell-based; details: Caco-2, 24 h
[8] = system: HT-29; assay: Induction of cell cycle arrest in human HT-29 cells assessed as accumulation of cells at S phase at 4 uM incubated for 24 hrs by RNase/PI staining based flow cytometry analysis (reference value: 17.934 %); type: functional
[9] = system: HT-29; assay: Downregulation of PI3K-p85 expression in human HT-29 cells by immunofluorescence based confocal microscopic analysis; type: functional, cell-based
In short: (§1)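 HT-29 cells were stained for F-actin with Phalloidin Red alongside immunofluorescent staining of PI3K-p85 (or NF-κB), then examined by fluorescence imaging for actin-filament integrity and p85 signal.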

[10] = system: HT-29; assay: Cytotoxicity against human HT-29 cells assessed as damage of actin filament by F-actin/phalloidin red staining based confocal microscopic analysis; type: functional, cell-based; in short: as §1
[11] = system: HT-29; assay: Induction of mitochondrial damage in human HT-29 cells assessed as increase in monomer formation at 4 uM incubated for 24 hrs by JC-1 staining based flow cytometry analysis; type: functional, cell-based
In short: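 HT-29 cells exposed 24 h to test agent at 1, 2 or 4 μM, then stained with JC-1. Flow cytometry scored the % of cells in JC-1 aggregate versus monomer populations. Treated groups were compared with untreated control by two-way ANOVA with Tukey's post hoc test.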

[12] = Antiproliferative activity against human Tera-1 cells assessed as inhibition of cell growth incubated for 24 hrs by MTT assay; type: functional, cell-based; details: Tera-1, 24 h
[13] = system: HT-29; assay: Inhibition of nuclear translocation of NFkappaB in human HT-29 cells assessed as reduction in NFkappaB expression in nucleus by immunofluorescence based confocal microscopic analysis; type: functional, cell-based
In short: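 HT-29 colon cancer cells were treated with test compounds, then immunostained for NF-κB and co-stained for F-actin. Nuclear NF-κB signal was read by immunofluorescence imaging.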

[14] = biological target: T1, Catenin beta-1 (Homo sapiens) (UniProt P35222); assay: Inhibition of beta-catenin phosphorylation in human HT-29 cells at 4 uM incubated for 72 hrs by Western blot analysis; type: cell-based
T1 sequence (whole entry): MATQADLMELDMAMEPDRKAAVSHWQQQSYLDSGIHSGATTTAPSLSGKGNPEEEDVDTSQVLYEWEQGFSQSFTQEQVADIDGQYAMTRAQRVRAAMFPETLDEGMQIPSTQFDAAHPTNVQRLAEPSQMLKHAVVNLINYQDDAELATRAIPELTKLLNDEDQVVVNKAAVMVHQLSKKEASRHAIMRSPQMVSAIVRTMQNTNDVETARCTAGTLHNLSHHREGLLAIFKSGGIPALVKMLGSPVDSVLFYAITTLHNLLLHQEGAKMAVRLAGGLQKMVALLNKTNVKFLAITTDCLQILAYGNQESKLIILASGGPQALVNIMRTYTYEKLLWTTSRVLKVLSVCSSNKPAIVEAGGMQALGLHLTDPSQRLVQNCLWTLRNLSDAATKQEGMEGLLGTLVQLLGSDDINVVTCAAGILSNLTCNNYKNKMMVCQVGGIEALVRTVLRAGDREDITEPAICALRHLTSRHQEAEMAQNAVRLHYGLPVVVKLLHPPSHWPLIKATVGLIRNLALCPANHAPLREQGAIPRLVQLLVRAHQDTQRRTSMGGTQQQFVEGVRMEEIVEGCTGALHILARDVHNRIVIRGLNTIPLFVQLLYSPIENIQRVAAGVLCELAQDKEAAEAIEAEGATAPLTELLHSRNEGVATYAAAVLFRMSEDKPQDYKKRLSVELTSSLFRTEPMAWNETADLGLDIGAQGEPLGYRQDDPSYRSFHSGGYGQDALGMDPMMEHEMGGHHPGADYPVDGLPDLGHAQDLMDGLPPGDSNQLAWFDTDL

[15] = system: HT-29; assay: Induction of apoptosis in human HT29 cells assessed as increase in early apoptotic cells at 1 uM incubated for 24 hrs by annexin V/PI staining based flow cytometry analysis; type: functional, cell-based
In short: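 Annexin/PI double staining of HT-29 cells after 24 h exposure at 1, 2 or 4 μM. Flow cytometry gated early apoptotic, late apoptotic and necrotic populations, reported as % of cells. Comparison to untreated control used two-way ANOVA followed by Tukey's post hoc analysis.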

[16] = system: HT-29; assay: Inhibition of GSK-3beta protein expression in human HT-29 cells at 1 uM incubated for 72 hrs by Western blot analysis; type: functional, cell-based
[17] = system: HT-29; assay: Downregulation of TAB-182 protein expression in human HT-29 cells at 1 uM by immunostaining based confocal microscopic analysis; type: functional, cell-based
[18] = system: HT-29; assay: Inhibition of AXIN-1 protein expression in human HT-29 cells at 1 uM incubated for 72 hrs by Western blot analysis; type: functional, cell-based
[19] = biological target: T1, Catenin beta-1 (Homo sapiens); assay: Inhibition of beta-catenin phosphorylation in human HT-29 cells at 1 uM incubated for 72 hrs by Western blot analysis; type: cell-based
[20] = biological target: 182 kDa tankyrase-1-binding protein (Homo sapiens) (UniProt Q9C0C2); assay: Inhibition of TAB-182 phosphorylation in human HT-29 cells at 1 uM incubated for 72 hrs by Western blot analysis; type: cell-based
[21] = system: HT-29; assay: Inhibition of phosphorylated GSK-3beta protein expression in human HT-29 cells at 1 uM incubated for 72 hrs by Western blot analysis; type: functional, cell-based
[22] = system: HT-29; assay: Inhibition of APC protein expression in human HT-29 cells at 2 uM incubated for 72 hrs by Western blot analysis; type: functional, cell-based
[23] = system: HT-29; assay: Inhibition of AKT protein expression in human HT-29 cells at 2 uM incubated for 72 hrs by Western blot analysis; type: functional, cell-based
[24] = system: HT-29; assay: Inhibition of GSK-3beta protein expression in human HT-29 cells at 2 uM incubated for 72 hrs by Western blot analysis; type: functional, cell-based
[25] = system: HT-29; assay: Induction of cell cycle arrest in human HT-29 cells assessed as accumulation of cells at subG1 phase at 2 uM incubated for 24 hrs by RNase/PI staining based flow cytometry analysis (reference value: 1.798%); type: functional
[26] = biological target: T1, Catenin beta-1 (Homo sapiens); assay: Inhibition of beta-catenin phosphorylation in human HT-29 cells at 2 uM incubated for 72 hrs by Western blot analysis; type: cell-based
[27] = system: HT-29; assay: Induction of cell cycle arrest in human HT-29 cells assessed as accumulation of cells at G0/G1 phase at 2 uM incubated for 24 hrs by RNase/PI staining based flow cytometry analysis (reference value: 50.206%); type: functional

Chain of 182 kDa tankyrase-1-binding protein (Homo sapiens) (Q9C0C2 whole entry): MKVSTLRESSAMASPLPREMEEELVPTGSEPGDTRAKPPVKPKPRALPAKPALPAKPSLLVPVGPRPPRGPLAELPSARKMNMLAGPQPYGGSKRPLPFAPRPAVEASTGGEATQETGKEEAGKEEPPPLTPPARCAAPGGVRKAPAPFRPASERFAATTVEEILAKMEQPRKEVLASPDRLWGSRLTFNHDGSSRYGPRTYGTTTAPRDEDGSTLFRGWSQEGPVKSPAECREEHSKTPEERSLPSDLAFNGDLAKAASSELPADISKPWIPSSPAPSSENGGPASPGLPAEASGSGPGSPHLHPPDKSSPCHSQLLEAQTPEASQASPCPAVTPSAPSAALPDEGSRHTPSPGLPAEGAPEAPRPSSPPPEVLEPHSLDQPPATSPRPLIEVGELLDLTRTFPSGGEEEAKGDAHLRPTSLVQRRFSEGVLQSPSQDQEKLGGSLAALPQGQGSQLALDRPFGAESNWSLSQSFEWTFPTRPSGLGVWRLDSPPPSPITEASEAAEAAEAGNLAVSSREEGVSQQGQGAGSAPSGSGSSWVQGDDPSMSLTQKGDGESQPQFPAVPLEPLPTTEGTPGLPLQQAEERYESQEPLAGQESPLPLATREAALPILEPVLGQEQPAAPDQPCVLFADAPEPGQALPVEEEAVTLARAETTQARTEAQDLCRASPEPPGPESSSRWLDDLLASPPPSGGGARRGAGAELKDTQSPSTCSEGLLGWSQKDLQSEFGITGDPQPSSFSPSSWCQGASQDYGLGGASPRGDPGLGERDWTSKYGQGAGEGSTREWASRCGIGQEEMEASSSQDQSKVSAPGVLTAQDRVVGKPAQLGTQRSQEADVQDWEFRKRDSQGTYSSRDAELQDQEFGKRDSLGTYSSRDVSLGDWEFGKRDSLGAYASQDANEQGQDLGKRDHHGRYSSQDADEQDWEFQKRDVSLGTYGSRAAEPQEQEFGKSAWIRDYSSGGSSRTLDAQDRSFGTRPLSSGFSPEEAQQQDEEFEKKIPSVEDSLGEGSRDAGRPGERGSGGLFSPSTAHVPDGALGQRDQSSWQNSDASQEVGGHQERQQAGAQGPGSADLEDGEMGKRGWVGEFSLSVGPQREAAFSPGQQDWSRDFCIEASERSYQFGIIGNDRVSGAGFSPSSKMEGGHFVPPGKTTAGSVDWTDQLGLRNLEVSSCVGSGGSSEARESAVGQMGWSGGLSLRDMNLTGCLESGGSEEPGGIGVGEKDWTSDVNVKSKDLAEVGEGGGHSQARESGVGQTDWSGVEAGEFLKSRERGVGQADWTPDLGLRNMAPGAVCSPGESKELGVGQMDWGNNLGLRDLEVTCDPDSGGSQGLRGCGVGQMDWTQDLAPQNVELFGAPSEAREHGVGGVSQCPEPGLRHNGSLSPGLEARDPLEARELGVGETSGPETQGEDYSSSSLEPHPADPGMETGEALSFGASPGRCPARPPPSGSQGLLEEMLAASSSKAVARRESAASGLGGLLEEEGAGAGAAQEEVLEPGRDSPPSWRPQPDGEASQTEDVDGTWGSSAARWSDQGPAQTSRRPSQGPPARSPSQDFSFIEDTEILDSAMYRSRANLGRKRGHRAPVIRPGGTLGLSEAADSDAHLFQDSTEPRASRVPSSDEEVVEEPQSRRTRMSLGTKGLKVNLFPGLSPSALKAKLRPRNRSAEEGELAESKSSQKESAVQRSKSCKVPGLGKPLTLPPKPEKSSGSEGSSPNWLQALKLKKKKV

IC50 [2] [µM]	IC50 [3] [µM]	IC50 [5] [µM]	IC50 [7] [µM]	SMILES	IC50 [4] [µM]	Activity [9]	Activity [10]	IC50 [12] [µM]	inhibition [13]	other results
25.1	9.3	3.6	15.5	COc1cccc(-n2c(SCCc3c[nH]c4ccccc34)nnc2-c2ccncc2)c1	26.8	Active	Active	19.4	Active	Activity [1]: 42.657%; inhibition [6]: Active; Activity [8]: 20.837%; Activity [11]: Active; inhibition [14]: Active
6.7	7	1	3.9	COc1ccc(-n2c(SCCc3c[nH]c4ccccc34)nnc2-c2ccncc2)cc1	9	Active	Active	4.3	Active	Activity [15]: Active; inhibition [16]: Active; Activity [17]: Active; inhibition [18]: Active; inhibition [19]: Active; inhibition [20]: Active; inhibition [21]: Active
5.3	7	2.4	9.1	Fc1ccccc1-n1c(SCCc2c[nH]c3ccccc23)nnc1-c1ccncc1	9.5	Active	Active	10.5	Active	inhibition [22]: Active; inhibition [23]: Active; inhibition [24]: Active; Activity [25]: 0.854%; inhibition [26]: Active; Activity [27]: 67.66%
